Columns and labels:
[1] = Antitumor activity against human MDA231 cells after 24 to 48 hrs by MTT assay; type: functional, cell-based; conditions: MDA-MB-231
In short: (§1)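 MTT read-out. Cells grown at 37 °C in DMEM with 10 mM glucose, 10% fetal calf serum, penicillin/streptomycin and 2 mmol/L glutamine. Seeded at 10^5 cells per well and left 24 h to attach, then compound added over a range of concentrations and cells grown 24 or 48 h. MTT at 1 mg/mL for 2 h at 37 °C in the dark, formazan dissolved in DMSO, OD read at 550 nm. Values are % of vehicle control (0.5% DMSO); IC50 by linear and polynomial regression; triplicate.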

SW-620 = assay: Antitumor activity against human SW620 cells after 24 to 48 hrs by MTT assay; type: functional, cell-based; in short: as §1
U-937 = assay: Antitumor activity against human U937 cells after 24 to 48 hrs by MTT assay; type: functional, cell-based; in short: as §1
SF-295 = assay: Antitumor activity against human SF295 cells after 24 to 48 hrs by MTT assay; type: functional, cell-based; in short: as §1
Caco-2 [2] = assay: Selectivity index, ratio IC50 for undifferentiated human Caco2 cells to IC50 for differentiated human Caco2 cells; type: functional
In short: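 Ratio of MTT IC50 in undifferentiated to differentiated Caco-2 cells. MTT conditions: 24 or 48 h exposure, formazan dissolved in DMSO, read at 550 nm, IC50 by regression, triplicate.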

COLO 205 = assay: Antitumor activity against human COLO205 cells after 24 to 48 hrs by MTT assay; type: functional, cell-based; in short: as §1
SK-MEL-28 = assay: Antitumor activity against human SK-MEL-28 cells after 24 to 48 hrs by MTT assay; type: functional, cell-based; in short: as §1
SNB-19 = assay: Antitumor activity against human SNB19 cells after 24 to 48 hrs by MTT assay; type: functional, cell-based; in short: as §1
HT-29 = assay: Antitumor activity against human HT-29 cells after 24 to 48 hrs by MTT assay; type: functional, cell-based; in short: as §1
[3] = Antitumor activity against human IGROV cells after 24 to 48 hrs by MTT assay; type: functional, cell-based
In short: as §1, with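 “nm.” for “nm. Values are % of vehicle control (0.5% DMSO); IC50 by linear and polynomial regression; triplicate.”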

Caco-2 [4] = assay: Antitumor activity against human differentiated Caco2 cells after 24 to 48 hrs by MTT assay; type: cell-based; in short: as §1
MDA-MB-435 = assay: Antitumor activity against human MDA-MB-435 cells after 24 to 48 hrs by MTT assay; type: functional, cell-based
In short: as §1, with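 “nm.” for “nm. Values are % of vehicle control (0.5% DMSO); IC50 by linear and polynomial regression; triplicate.”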

Caco-2 [5] = assay: Antitumor activity against human undifferentiated Caco2 cells after 24 to 48 hrs by MTT assay; type: functional, cell-based; in short: as §1
MCF7 = assay: Cytotoxicity against human MCF7 cells; type: functional, cell-based; in short: as §1

IC50 (SW-620) [µM]	IC50 (U-937) [µM]	SMILES	IC50 [1] [µM]	further results
5.4	0.9	O=C1c2ccccc2C(=O)c2c(NC(=O)[C@@H]3CCCN3)csc21	6.7	
> 40	20	NCCCC[C@H](N)C(=O)Nc1csc2c1C(=O)c1ccccc1C2=O	> 40	
0.8	1.7	NCCC(=O)Nc1csc2c1C(=O)c1ccccc1C2=O.O=C(O)C(F)(F)F	3.7	IC50 (SF-295): 2.8 µM; Ratio IC50 (Caco-2 [2]): 0.43; IC50 (COLO 205): 0.4 µM; IC50 (SK-MEL-28): 1.5 µM; IC50 (SNB-19): 1.6 µM; IC50 (HT-29): 0.6 µM; IC50 [3]: 1.2 µM; IC50 (Caco-2 [4]): 6.1 µM; IC50 (MDA-MB-435): 0.4 µM; IC50 (Caco-2 [5]): 2.6 µM
20.7	23.9	O=C(CCS)Nc1csc2c1C(=O)c1ccccc1C2=O	15.2	
20.9	30.1	O=C(CS)Nc1csc2c1C(=O)c1ccccc1C2=O	13.6	
18.5	15.1	O=C(CO)Nc1csc2c1C(=O)c1ccccc1C2=O	10.1	
20.3	15	O=C(CCO)Nc1csc2c1C(=O)c1ccccc1C2=O	9.2	
4	5.1	CCN(CC)CC(=O)Nc1csc2c1C(=O)c1ccccc1C2=O	8.5	
20.1	7.2	O=C(CCN1CCOCC1)Nc1csc2c1C(=O)c1ccccc1C2=O	10.1	
4	10.1	Nc1csc2c1C(=O)c1ccccc1C2=O	11.3	IC50 (MCF7): 3.2 µM
